# An excerpt weighted towards active compounds, which were near 3.5% of everything screened.
# RGS4 pot = RGS4 potentiators or activators, primary screen, cell-based, HEK293 M3R inducible RGS4, calcium flux | carbachol calcium flux Fluo4; hits give low values | B-score at 10 µM | 310,000 tested, 0.92% active | AID 463111, 2010;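 active = B-score of the integrated calcium signal more than 4 SD below the library mean, with starting fluorescence not abnormally high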;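 note: negative B-score means reduced calcium response which marks RGS4 activation or potentiation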
#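 Test system: HEK293 cells with stable M3R and inducible RGS4; also added: carbachol at ECmax as muscarinic agonist stimulus; schedule: dye loading 30 min 37 °C, buffer rest 30 min RT; technique: kinetic calcium fluorescence imaging with Fluo4-AM dye, 2 µM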
# RGS4 block = RGS4 inhibitors, primary screen, cell-based, HEK293 M3R inducible RGS4, calcium flux; AID 463165, 2010; Fluo-4 calcium flux; hits give high values; triggered by carbachol at its EC20; 310,000 tested, 0.45% active; B-score at 10 µM; Regulator of G-protein signaling 4 (Homo sapiens), P49798;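 active = B-score, a plate-corrected calcium signal, over three deviations above library mean, with baseline fluorescence within five deviations of library mean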;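 note: RGS4 expression induced by doxycycline in cells with stable M3 receptor; B-score is computed from the integrated fluorescence ratio over baseline after carbachol; higher B-score means a larger calcium signal and so more RGS4 inhibition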
# Target sequence (P49798 whole entry, looked up): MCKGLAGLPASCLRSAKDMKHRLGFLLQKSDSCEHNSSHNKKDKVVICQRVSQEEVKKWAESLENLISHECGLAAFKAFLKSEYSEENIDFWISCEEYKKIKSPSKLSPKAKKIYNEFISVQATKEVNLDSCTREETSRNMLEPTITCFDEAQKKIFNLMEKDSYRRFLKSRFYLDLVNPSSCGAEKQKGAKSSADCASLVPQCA
# MrgX1 allo act = positive allosteric modulators of MrgX1, primary screen, HEK293 cells, Fluo-4 calcium flux | Mas-related G-protein coupled receptor member X1 (Homo sapiens), Q96LB2 | 310,000 tested, 0.63% active | FDSS; hits give high values | B-score at 10 µM | AID 588675, 2011;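 active = plate-corrected calcium response at least 3 library SD above typical, normal starting fluorescence, not activating the receptor alone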;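 note: compound read alongside a low EC10 to EC30 dose of BAM8-22 agonist; peak minus trough fluorescence over baseline measured at the second addition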
# Target sequence (Q96LB2 whole entry, looked up): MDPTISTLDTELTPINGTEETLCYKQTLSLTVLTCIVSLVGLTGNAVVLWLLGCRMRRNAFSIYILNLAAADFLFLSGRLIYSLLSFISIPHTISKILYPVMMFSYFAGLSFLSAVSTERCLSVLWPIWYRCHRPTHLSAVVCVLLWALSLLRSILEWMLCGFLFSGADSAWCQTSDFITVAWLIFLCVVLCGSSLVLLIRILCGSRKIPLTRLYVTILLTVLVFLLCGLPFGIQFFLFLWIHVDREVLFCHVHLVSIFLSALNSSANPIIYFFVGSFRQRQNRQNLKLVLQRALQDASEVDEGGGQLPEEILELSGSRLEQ
# MrgX1 antag = antagonists of human MrgX1 receptor, primary screen, HEK293 cells, Fluo-4 calcium flux; B-score at 10 µM; 310,000 tested, 1.3% active; BAM8-22 antagonism; hits give low values; Mas-related G-protein coupled receptor member X1 (Homo sapiens), Q96LB2;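 active = calcium-response B-score plate-corrected more than 3 library SD below zero, starting fluorescence within 5 deviations, no agonist response on first addition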;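 note: peak minus trough fluorescence over baseline after final BAM8-22 challenge near maximal dose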
# MrgX1 ag = agonists of human MrgX1 receptor, primary screen, HEK293 cells, Fluo-4 calcium flux | Mas-related G-protein coupled receptor member X1 (Homo sapiens), Q96LB2 | Fluo-4 calcium fluorescence, agonist mode; hits give high values | B-score at 10 µM | 310,000 tested, 0.44% active | AID 588627, 2011;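 active = calcium response B-score plate-corrected fluorescence ratio at least 3 library SD, with starting fluorescence B-score inside 5 SD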
#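 times = overnight plating, then 30 min 37 °C plus 30 min room-temperature dye loading | assay system = stable human MrgX1 HEK293 cell line | input = fifteen thousand cells per well | signal = kinetic calcium dye fluorescence, Fluo-4 NW | dosing = compound delivered in addition one of three | read-out = B-scored fluorescence response ratio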
# MrgX1 ag confirm = MrgX1 receptor agonists, duplicate retest, confirmation, HEK293 cells, Fluo-4 calcium flux | shares compounds with MrgX1 ag | Fluo-4 calcium fluorescence, FDSS | activation, % at 10 µM | 600 tested, 78% active | AID 602412, 2012;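 active = calcium signal rise, corrected for plate position, at least 3 library SD high, with starting brightness within 5 such deviations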; note: reference of the scale not given here
# MrgX1 allo conf = MrgX1 positive allosteric modulators, duplicate retest, confirmation, HEK293 cells, Fluo-4 calcium flux | 1,200 tested, 13% active | activation (ratio percentage), % at 10 µM | Fluo-4 calcium fluorescence, FDSS | shares compounds with MrgX1 allo act;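 active = ratio at least 3 SD above the weak peptide control, stable starting fluorescence, no direct agonism earlier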;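 note: compound followed by low BAM8-22 agonist challenge near EC20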
# HEK293 Ca flux = nonspecific calcium signal in parental HEK293, confirmation, counter-screen for MrgX1 antagonist project, parental HEK293 cells, Fluo-4 calcium flux; shares compounds with MrgX1 antag; Fluo-4 calcium fluorescence, FDSS; fluorescence ratio F(max-min)/F0 at 10 µM; 4,000 tested, 2% active; AID 624111, 2012;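 active = duplicate-averaged calcium fluorescence ratio at least three times the standard deviation of buffer wells, a nonspecific response in parental cells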
# HEK293 Ca counter = calcium response in parental HEK293 cells, primary screen, counter-screen for MrgX1 allosteric activator project, cell-based, Fluo-4 calcium flux, duplicate. shares compounds with MrgX1 antag. Fluo-4 fluorescence ratio; hits give high values. fluorescence ratio F(max-min)/F0 at 10 µM. 4,000 tested, 0.4% active. AID 624114, 2012;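 active = calcium fluorescence ratio, averaged over duplicates, at least 3 SD of the buffer-well ratio, meaning a nonspecific response in receptor-free cells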;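 note: untransfected parental HEK293 lacking MrgX1 used as counterscreen for MrgX1 allosteric activators; fluorescence change taken during the second addition on a kinetic imager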
# HEK293 Ca cntr2 = calcium response in parental HEK293 cells, primary screen, counter-screen for MrgX1 agonist project, cell-based, Fluo-4 calcium flux, duplicate, agonist mode. shares compounds with MrgX1 antag. 4,000 tested, 8.7% active. fluorescence ratio F(max-min)/F0 at 10 µM. Fluo-4 calcium fluorescence (FDSS); hits give high values. AID 624115, 2012;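 active = calcium fluorescence ratio at least three times the spread of buffer wells, meaning a non-specific response in parental cells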
# * = called active by the depositor; i = inactive; / = not tested or not shown.
SMILES,RGS4 pot,RGS4 block,MrgX1 allo act,MrgX1 antag,MrgX1 ag,MrgX1 allo conf,HEK293 Ca flux,HEK293 Ca counter,HEK293 Ca cntr2,others
COc1ccc(S(=O)(=O)N2CCC(C)CC2)cc1OC,i,i,i,i,i,/,/,/,/,
COc1ccc(CNC(=O)CSc2nc3ccc(N)cc3s2)cc1,i,i,i,i,i,/,/,/,/,
COc1ccc2c(c1)CCCN2C(N)=Nc1ccc(Cl)cc1,i,i,i,i,33*,/,i,i,i,MrgX1 ag confirm=i
Cc1cccc(NC(=O)c2sc3nc(-c4ccccc4)cn3c2C)n1,i,i,i,i,i,/,/,/,/,
CCn1cc([N+](=O)[O-])c(C(=O)N2N=C(c3ccc4ccccc4c3)CC2c2cc(Br)ccc2O)n1 (centres undefined),i,i,i,i,i,/,/,/,/,
Fc1ccc(-c2csc(NC3=NCCC3)n2)cc1,i,i,12*,i,i,i,i,i,i,
COc1ccc(-c2csc(NC(=O)CSCc3c(C)noc3C)n2)cc1OC,i,i,i,i,44*,/,i,i,i,MrgX1 ag confirm=i
CC1CN(c2nc3ccccc3cc2-c2ccccc2)CC(C)O1 (centres undefined),i,i,17*,i,i,i,i,i,i,
Fc1cccc(NCCc2c[nH]c3ccccc23)n1,i,i,i,i,28*,/,i,i,i,MrgX1 ag confirm=116%*
O=C(Nc1ccccc1)N(Cc1ccc(Cl)cc1)CC(O)C(F)(F)F (centres undefined),i,i,6.5*,i,i,i,i,i,i,
O=C(CN1CCCCC1)N1CCCc2c1c(=O)oc1ccc(OCc3ccccc3)cc21,i,i,i,i,i,/,/,/,/,
CC(OC(=O)c1cc(O)c2ccccc2c1O)C(=O)Nc1ccc(C(N)=O)cc1 (centres undefined),i,i,i,i,i,/,/,/,/,
N#CSCC(=O)c1cccc2ccccc12,/,/,i,i,27*,/,i,i,i,MrgX1 ag confirm=230%*
CCCOc1ccc(C(=O)NNC(=S)NC(=O)c2ccccc2)cc1,-8.4*,i,i,i,91*,/,i,i,128*,MrgX1 ag confirm=663%*
O=S(=O)(NC(=S)NC1CCCCC1)c1ccc(Cl)cc1,i,i,17*,i,i,23%*,i,i,i,
O=C(/C=C/c1ccco1)N1CCN(C/C=C/c2ccccc2)CC1,i,i,i,i,i,/,/,/,/,
CCC(Sc1nc2ccccc2c(=O)n1CCN1CCOCC1)C(=O)NCc1cccnc1 (centres undefined),i,i,6.6*,i,i,i,i,i,47*,
Cc1cccc(Oc2ncnc3oc(-c4ccccc4)cc23)c1C,i,i,12*,i,i,7.6%*,i,i,i,
N=c1c2c(-c3ccccc3)c(-c3ccccc3)n(Cc3ccco3)c2ncn1CCCn1ccnc1,i,i,i,i,i,/,/,/,/,
O=C(Nc1cccc(NC(=O)c2ccco2)n1)c1ccco1,i,i,i,i,i,/,/,/,/,
Cc1nn(Cc2ccc(C(=O)Nc3ccccc3F)cc2)c(C)c1Cl,i,i,i,i,i,/,/,/,/,
C=CCNC(=S)N/N=C(\C)c1cccnc1,i,i,i,i,i,/,/,/,/,
Cc1cc(NC(=O)C(C)SCC(=O)Nc2cc(C(F)(F)F)ccc2N2CCCCC2)no1 (centres undefined),i,i,i,i,i,/,/,/,/,
Cc1cccc(Nc2nc(NCc3ccco3)nc(N)c2[N+](=O)[O-])c1,i,i,i,i,i,/,/,/,/,
CCC(=O)N(c1ccc(C(=O)O)cc1)c1nc(-c2ccc(OC)cc2)c(C)s1,i,i,6.5*,i,i,i,i,i,i,
SMILES,RGS4 pot,RGS4 block,MrgX1 allo act,MrgX1 antag,MrgX1 ag,MrgX1 allo conf,HEK293 Ca flux,HEK293 Ca counter,HEK293 Ca cntr2,others
O=C(/C=C/c1ccccc1)NC(=S)NNC(=O)Cc1cccs1,i,i,i,i,71*,/,i,i,73*,MrgX1 ag confirm=262%*
Cc1ccc(Nc2nnc(-c3ccncc3)s2)c(Br)c1,i,i,i,i,49*,/,i,i,i,MrgX1 ag confirm=i
CC(C)(C)c1nnc(NS(=O)(=O)c2cc(Cl)ccc2Cl)s1,i,i,12*,i,i,i,i,i,i,
CCOC(=O)c1ccc2c(c1)NCc1cccc(OC)c1O2,i,i,i,i,28*,/,i,i,i,MrgX1 ag confirm=i
COC(=O)c1ccc(COc2ccc(/C=N/Nc3cccc(C(=O)O)c3)cc2)cc1,i,i,i,i,i,/,/,/,/,
Cc1nn(Cc2c(F)c(F)c(F)c(F)c2F)c(C)c1NC(=O)c1ccc(COc2ccccc2Cl)o1,i,i,i,i,i,/,/,/,/,
CCOC(=O)C1C(=O)NC(N2CCCCC2)=NC1c1ccccc1 (centres undefined),i,i,8.9*,i,i,i,i,i,i,
O=C(CCC(=O)Nc1nnc(C2CCCCC2)s1)NCC1CCCO1 (centres undefined),i,i,i,i,i,/,/,/,/,
Cc1csc(NC(=O)c2cncc(Br)c2)n1,i,i,15*,i,i,i,i,i,i,
Cc1nc2ccc3nc(NC(=O)c4ccc5c(c4)OCCO5)sc3c2s1,i,i,i,i,i,/,/,/,/,
COc1ccc(-n2c(COc3ccc(C)cc3)n[nH]c2=S)cc1,i,i,i,i,i,/,/,/,/,

# High-throughput results: PubChem, Johns Hopkins Ion Channel Center
